Laboratory results reported in ChEMBL document CHEMBL4513216, “Probing the Open Global Health Chemical Diversity Library for Multistage-Active Starting Points for Next-Generation Antimalarials” (ACS Infect Dis, 2020).

Test: Toxicity liver stage against HepG2, at 10uM
Type: cell-based
Parameters: test concentration 10 uM, cell line HepG2-A16-CD81EGFP
Conditions: human, HepG2-A16-CD81EGFP cells; read-out: INHIBITION
Summary of the method: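 Uninfected HepG2-A16-CD81EGFP cells, 3 × 10^3 per well, 1536-well, plated on prespotted compound at 10 μM final, parasite-free screening media added to match infected plates; puromycin 10 μM positive, DMSO 0.5% negative; run in parallel with 48 h PbLuc assay at 37 °C, 5% CO2; viability by CellTiter-Glo luminescence, normalized to controls.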

Compound | cytotoxicity at 10 µM [%]
CCc1ncc(CN2CCC(O)(c3ccccc3F)CC2)cn1 | -4.68
Cc1nc(CN2CCC(CNC(=O)Nc3ccccc3)CC2)oc1C | 3.54
Cc1ccc([C@@H]2CN(C(=O)c3ccsc3)C[C@H]2NC(=O)C2CC2)cc1 | 2.93
Cc1cc(CN2C[C@@H]3COC[C@]3(CNS(C)(=O)=O)C2)no1 | -71.2
Cc1c(OCC(=O)NCc2ccccc2)c(=O)ccn1C | -49.9
CCOc1cc(CNC(C)c2ccc(F)cc2)ccn1 (stereo unspecified) | 10.9
CC(=O)c1sc(Nc2ccc(Cl)cn2)nc1C | 41.9
CCCn1ccnc1SCCNS(=O)(=O)c1ccccc1 | -12.8
CN(Cc1nnc2ccccn12)C(=O)NC1CCCCC1 | -5.97
O=C(c1cn(Cc2ccccc2)c2ncccc12)N1CCOCC1 | -0.142
Cc1cccc2nc(C(=O)N3CCCC[C@]4(C)NC(=O)CCC[C@H]34)cn12 | -1.85
CCOCCCNC(=O)c1cn(CC)nc1C | 5.37
Cc1cnn(CC2CN(Cc3ccccn3)CCO2)c1 (stereo unspecified) | -2.84
CC(C)NC(=O)C1CCN(Cn2ccc(-c3ccc(F)cc3)n2)CC1 | 7.07
Cc1nc(C)n(C2CCCN(C(=O)Cc3ccc4c(c3)CCC4)C2)n1 (stereo unspecified) | -10.3
COCCC(=O)N1CCCC1c1nccc(C)n1 (stereo unspecified) | -19.2
O=C([C@H]1C[C@H]2OCC[C@H]2N(Cc2ccco2)C1)N1CCCO1 | 8.73
Cc1cc(C)cc(CN2CCN(Cc3cc(C#N)n(C)c3)CC2=O)c1 | 6.24
COc1ccc(CC(=O)N2CCC(Nc3ccc(C)nn3)CC2)cc1 | -5.34
COCc1ccccc1NC(=O)NC(C)c1ccc(C)o1 (stereo unspecified) | 0.205
C1CN(CC2CC2)C(COCC2CC2)c2nnn(CC3CC3)c21 (stereo unspecified) | -3.66
CN1CCNCC(Cc2cnc3ccccc3c2)C1 (stereo unspecified) | -12.4
COCCNC(=O)Cn1c(C)cc2nc(SC)n(CC(C)C)c(=O)c21 | -14.6

Compound | cytotoxicity at 10 µM [%]
CN(Cc1cccnc1)C1CC2(CCN(c3ncccn3)CC2)C1 | -3.31
COc1ccccc1CN(Cc1nc2c(cnn2C)c(=O)[nH]1)C1CC1 | 15
CCN(Cc1cccc(C)c1)Cc1nc2c(cnn2C)c(=O)[nH]1 | -21.6
O=C(c1cccnc1)N1CCOCC2(CCN(c3ncccn3)C2)C1 (stereo unspecified) | 8.88
O=C(NCc1nnc2n1CCC2)c1cn(-c2ccccc2Br)nn1 | 3.37
CCNC(=O)NC(=O)CNC(C)(CC)c1nc(C)cs1 (stereo unspecified) | 6.99
CCC(=O)N1CCN(c2cc(-n3cnc(C)c3C)nc(C)n2)CC1 | -4.56
Cc1ccccc1CC(=O)N[C@@H]1CCC[C@@H](N2CCNC(=O)C2)[C@@H]1O | -24.5
Cc1noc([C@H]2C[C@@H]3CCN(C(=O)c4cccn4C)C[C@H]3O2)n1 | -103
COc1cccc2c1OCC(NCCc1cnn(-c3ccccc3)c1)C2 (stereo unspecified) | -0.6
CNc1cc(N2CCCC2CNCc2ccccn2)ncn1 (stereo unspecified) | 7.31
CC(C)C(C)NC(=O)c1ncn2c1CN(C)S(=O)(=O)c1ccccc1-2 (stereo unspecified) | -132
CC(C)c1nn(C)c(N2CCOCC2)c1CNCC(=O)N(C)C | -4.3
CCc1nc(CN(C)C2CCN(CC(=O)N3CCOCC3)C2)no1 (stereo unspecified) | -5.32
CC1=N[C@@]2(CC[C@@H]3CN(S(=O)(=O)CC(C)C)C[C@@H]32)C(=O)N1CC1CC1 | -66.6
CCc1ncnc(N2CCOCC2C(N)=O)c1F (stereo unspecified) | -4.73
Cc1cc(C)nc(CCNc2nccc(CCC(F)(F)F)n2)n1 | -114
CCNc1nc(-c2cccnc2)c(-c2ccnc(N3CCOCC3)n2)s1 | -10.1
Cc1nn(CCCNC(=O)C2CCN(S(C)(=O)=O)CC2)cc1Br | -7.24
Cc1cnn(CC2CCCN2Cc2nnc(C3CC3)o2)c1 (stereo unspecified) | -21.7
c1cc(-c2noc(-c3cc(C4CC4)[nH]n3)n2)cc(N2CCCCC2)n1 | 3.05
c1cnc(N2CCC3(COCCN(CC4CC4)C3)C2)nc1 (stereo unspecified) | 0.668
O=C(CC1CCCO1)Nc1cccc(N2CCN(CC3CC3)CC2)c1 (stereo unspecified) | -0.699

Compound | cytotoxicity at 10 µM [%]
c1ccc(-c2noc([C@@H]3Cc4nc[nH]c4CN3)n2)cc1 | -4.26
COC(=O)[C@@H]1Cc2ncn(C)c2CN1S(=O)(=O)c1ccc(OC)cc1 | -4.13
CCN(CC)[C@H]1COC[C@@H]2CN(Cc3cnn(C)c3)C[C@@H]21 | 11.5
CC(C)n1nc2c(cc1=O)CN(CCOc1cccc(C#N)c1)CC2 | 13.6
O=C(NC1CC1)c1cc2c(nc1O)CC(c1cccs1)CC2=O (stereo unspecified) | 86.1
COc1c(C2CCCN2C(=O)c2scnc2C)c(C)nn1C (stereo unspecified) | -1.49
CCOC(=O)C1CCN(c2cc(C(=O)N3CCCCC3)nc(C)n2)CC1 | -4.17
CCc1ccccc1CN1CCC(N2CCCC2=O)CC1 | -2.53
Cc1cc(NC(=O)CNc2cccc(C(=O)N3CCCC(O)C3)c2)no1 (stereo unspecified) | -2.21
Cc1ccc(S(=O)(=O)N2C[C@H]3C[C@H](NC(=O)c4ccccn4)[C@H]3C2)cc1 | 64.3
N#Cc1cccnc1NCCc1cc(F)cc2c1OCOC2 | 19.5
CN(Cc1ccc(F)c2cccnc12)C1CCS(=O)(=O)C1 (stereo unspecified) | 5.93
Cc1nnc(NCc2ccc(Br)cc2)o1 | 1.66
CO[C@@H]1CC[C@H]2[C@H]1OCCN2Cc1ccc(F)c(F)c1 | 4.33
COC1CCN(C(=O)Cc2csc(-c3ccccc3)n2)CC1 | -6.75
CCc1ccccc1C(=O)N1CCCC1CC(=O)c1cnn(C)c1 (stereo unspecified) | -1.22
CN1CCN(c2cc(Sc3cccs3)nc(N)n2)CC1CCO (stereo unspecified) | 1.31
COC(=O)CCNC(=O)c1ccc(NC(=O)N(C)CC(C)C)cc1 | 9.13
O=C(c1ccccc1)N(CC1CC1)c1cccnc1 | 7.27
CCOC(=O)NC(CNC(=O)c1cn(C)cn1)CC(C)C (stereo unspecified) | -5.35
CSCC(=O)N1CCCN(c2ccccc2C)CC1 | 8.14
CCOCC1CN(C(=O)c2cc(C)oc2C)Cc2c1cnn2C (stereo unspecified) | 9.64
COCCN1CCC2(CC1)CC(NCc1cncn1C)c1ccccc12 (stereo unspecified) | -8.13

Compound | cytotoxicity at 10 µM [%]
Cc1cc(CN(C)C(=O)c2ccc(F)c(C(F)(F)F)c2)no1 | -10
Cc1nnc(NC(=O)NCc2ccc(OC(C)C)nc2)s1 | -10.4
Cn1c(C2CC2)nc2cc(NC(=O)C3CC=CC3)ccc21 | 2.8
Cc1nn(C)c(=O)c2nn(-c3cccc(Cl)c3)c(C)c12 | 3.79
O=C(NC1CCCCC1)N1CCC(n2cc(-c3ccccn3)nn2)CC1 | 4.49
O=S(=O)(c1cccnc1)N1CCN(CC(O)c2cccs2)CC1 (stereo unspecified) | -4.21
CCC(C#N)NC(=O)c1ccc(Oc2cccnc2)cc1 (stereo unspecified) | -5.82
O=C(NCc1ccco1)Nc1cccc(S(=O)(=O)C(F)F)c1 | -54.8
CC(SCCS(C)(=O)=O)c1nc(Cc2ccccc2)no1 (stereo unspecified) | 2.25
Cc1cc(C#N)ccc1S(=O)(=O)N1CCN(C)Cc2ccccc21 | 5.34
Cc1noc(C)c1CN1CC[C@@H]2O[C@H](COCC(C)C)CC[C@@H]21 | 8.28
O=C(c1ccc[nH]1)N1Cc2nccn2CC(COc2cccnc2)C1 (stereo unspecified) | 18.1
COc1ccc(CCNC(=O)CC(NC(N)=O)c2ccccc2)cc1 (stereo unspecified) | 2.19
CC(NC1CCSCC1)c1ccccc1-n1cccn1 (stereo unspecified) | -2.24
Cc1cccc(C(=O)NCc2ccc(N3CCCCC3)nc2)n1 | 4.26
Cc1ccc(C2COCCN2C(=O)c2ccc(N(C)C)cc2)o1 (stereo unspecified) | 4
Cc1cc(NC(=O)CN2CCn3c(nnc3C3CC3)C2)n(C)n1 | -14
O=C(NCCNc1ncccn1)C1CC(=O)N(CC2CC2)C1 (stereo unspecified) | -14
CCN1CCO[C@@H]2CN(S(=O)(=O)c3cccs3)CC[C@@H]2C1 | 4.82
CNc1cccc(C2CCCN(C(C)=O)C2)n1 (stereo unspecified) | -0.962
CCOc1ccc(CSC(C)c2nc(C)no2)nc1 (stereo unspecified) | -9.32
Cc1cc(CNC(=O)NCCCC(=O)N2CCc3ccccc32)no1 | 5.02
Cc1ccsc1CN(C)c1cc(N2CCCC2CO)ncn1 (stereo unspecified) | 11.7

Compound | cytotoxicity at 10 µM [%]
COCC1c2c(cnn2C)CCN1Cc1ccc(C)o1 (stereo unspecified) | -5.73
CCC[C@H]1CN(CCOC)C[C@@H]1NC(=O)Cn1cc(C)cn1 | 4.83
COCC(=O)N1CCCC2(CCN(c3ccccc3)C2=O)C1 (stereo unspecified) | -74.3
CC(O)CN1CCN(C(=O)c2sccc2C2CC2)CC1 (stereo unspecified) | 1.83
O=C(c1cccn1Cc1cccs1)N1CCN(C2CC2)CC1 | -10.4
Cc1n[nH]c(C2CN(C(=O)CCc3ccco3)CCO2)n1 (stereo unspecified) | -1.95
CN(C[C@@H]1CCC[C@@H]2CN(Cc3cccnc3)C[C@@H]21)C1CC1 | 8.01
CSc1[nH]nc(NC(=O)c2ccccc2)c1C#N | -9.59
Cc1n[nH]c2nc(-c3cc(Br)ccc3O)cc(C(=O)O)c12 | 0.0962
O=C(Nc1cnc(C2CC2)nc1)N1CCCC1 | -14.9
CCN1CCCC1CNC(=O)c1cc(COc2ccccc2F)[nH]n1 (stereo unspecified) | -4.17
COc1cccc(-c2nc(CC(=O)NC3(C)CCS(=O)(=O)C3)cs2)c1 (stereo unspecified) | 19
O=C(c1cccnc1)N1CCc2ncnc(N3CCOCC3)c2CC1 | -79.3
CCN1CCN(C(=O)C(C)N2CCN(Cc3nccn3C)CC2)CC1 (stereo unspecified) | -6.34
CC(CNCc1ccc2c(c1)n(C)c(=O)n2C)Oc1ccccn1 (stereo unspecified) | 6.27
COc1ccc(N(Cc2ccco2)C(=O)COC(C)C)cc1F | -1.63
CCOc1c(CNC2CSCCSC2)cccc1OC | 10.8
CCNc1ncc(CN(Cc2ccccc2)CC(C)CO)cn1 (stereo unspecified) | 6.33
Cc1ccc(N2CCCC(NCc3ccsc3)C2)nn1 (stereo unspecified) | -7.42
